Measurements taken from ChEMBL document CHEMBL1158832, “Bioactive tetrahydrofuran lignans from Peperomia dindygulensis” (J Nat Prod, 2005).
In brackets after ≈: the same amount, converted by molar mass.

How the values were obtained:
WI-38 VA13 = experiment: Cytotoxicity against human VA13 cells after 48 hrs by WST8 assay; assay type: functional, cell-based; conditions: WI-38 VA13, 48 h
How it was run: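 VA-13 cells grown in RITC 80-7 with 10% FBS; ca. 5000 cells/well preincubated 24 h at 37 °C, 5% CO2, then compounds in DMSO added for 48 h. WST-8 added, formazan read at 450 nm; IC50 taken as 50% growth inhibition from viability-versus-concentration plot.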

P-glycoprotein (ABCB1) [1] = target: T1, P-glycoprotein (ABCB1) (Homo sapiens, UniProt P08183); experiment: Inhibition of P-glycoprotein-mediated multidrug resistance in adriamycin-resistant human A2780 cells assessed as calcein accumulation at 0.25 ug/ml after 15 mins relative to control; assay type: cell-based; conditions: probe calcein, values are per cent of control
T1 sequence (P08183 whole entry): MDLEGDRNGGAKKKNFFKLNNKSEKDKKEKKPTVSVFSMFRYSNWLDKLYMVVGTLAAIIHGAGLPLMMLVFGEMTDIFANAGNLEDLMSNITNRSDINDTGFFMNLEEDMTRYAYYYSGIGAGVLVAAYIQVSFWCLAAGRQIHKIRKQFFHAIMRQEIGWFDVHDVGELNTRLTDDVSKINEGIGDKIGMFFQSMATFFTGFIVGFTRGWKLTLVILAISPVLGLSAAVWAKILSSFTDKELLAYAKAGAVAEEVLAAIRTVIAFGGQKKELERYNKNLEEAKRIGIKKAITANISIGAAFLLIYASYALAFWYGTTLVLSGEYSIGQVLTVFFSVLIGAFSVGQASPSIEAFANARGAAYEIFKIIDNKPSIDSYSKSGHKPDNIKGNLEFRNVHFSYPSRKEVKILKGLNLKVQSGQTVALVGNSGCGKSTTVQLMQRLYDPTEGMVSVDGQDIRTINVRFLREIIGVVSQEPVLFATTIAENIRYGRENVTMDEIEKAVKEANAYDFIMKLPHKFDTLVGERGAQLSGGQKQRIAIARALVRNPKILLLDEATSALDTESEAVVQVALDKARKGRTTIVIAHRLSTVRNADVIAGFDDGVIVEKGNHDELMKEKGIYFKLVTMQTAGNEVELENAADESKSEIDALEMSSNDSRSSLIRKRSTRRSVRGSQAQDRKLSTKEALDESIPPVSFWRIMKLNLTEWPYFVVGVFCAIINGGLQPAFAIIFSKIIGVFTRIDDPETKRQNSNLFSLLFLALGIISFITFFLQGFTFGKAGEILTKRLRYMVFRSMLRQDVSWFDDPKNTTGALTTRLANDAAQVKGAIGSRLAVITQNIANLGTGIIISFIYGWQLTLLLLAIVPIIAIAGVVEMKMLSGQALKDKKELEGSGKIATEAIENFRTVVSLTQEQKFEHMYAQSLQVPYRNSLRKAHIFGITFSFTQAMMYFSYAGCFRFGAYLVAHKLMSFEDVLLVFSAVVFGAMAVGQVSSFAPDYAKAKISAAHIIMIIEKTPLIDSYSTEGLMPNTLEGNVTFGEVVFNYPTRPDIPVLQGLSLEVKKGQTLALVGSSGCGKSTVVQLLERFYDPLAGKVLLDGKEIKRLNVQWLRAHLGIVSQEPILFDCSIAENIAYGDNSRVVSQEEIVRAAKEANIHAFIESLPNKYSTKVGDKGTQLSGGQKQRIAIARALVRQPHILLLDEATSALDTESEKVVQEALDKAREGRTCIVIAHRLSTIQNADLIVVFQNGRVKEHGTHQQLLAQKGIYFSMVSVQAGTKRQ

P-glycoprotein (ABCB1) [2] = target: T1, P-glycoprotein (ABCB1); experiment: Inhibition of P-glycoprotein-mediated multidrug resistance in adriamycin-resistant human A2780 cells assessed as calcein accumulation at 2.5 ug/ml after 15 mins relative to control; assay type: cell-based; conditions: probe calcein, values are per cent of control
P-glycoprotein (ABCB1) [3] = target: T1, P-glycoprotein (ABCB1); experiment: Inhibition of P-glycoprotein-mediated multidrug resistance in adriamycin-resistant human A2780 cells assessed as calcein accumulation at 25 ug/ml after 15 mins relative to control; assay type: cell-based; conditions: probe calcein, values are per cent of control
P-glycoprotein (ABCB1) [4] = target: T1, P-glycoprotein (ABCB1); experiment: Inhibition of P-glycoprotein-mediated multidrug resistance in adriamycin-resistant human A2780 cells assessed as calcein accumulation at 0.25 ug/ml after 15 mins relative to verapamil; assay type: cell-based; conditions: probe calcein
P-glycoprotein (ABCB1) [5] = target: T1, P-glycoprotein (ABCB1); experiment: Inhibition of P-glycoprotein-mediated multidrug resistance in adriamycin-resistant human A2780 cells assessed as calcein accumulation at 2.5 ug/ml after 15 mins relative to verapamil; assay type: cell-based; conditions: probe calcein
P-glycoprotein (ABCB1) [6] = target: T1, P-glycoprotein (ABCB1); experiment: Inhibition of P-glycoprotein-mediated multidrug resistance in adriamycin-resistant human A2780 cells assessed as calcein accumulation at 25 ug/ml after 15 mins relative to verapamil; assay type: cell-based; conditions: probe calcein
A549 [7] = experiment: Antiinflammatory activity against human A549 cells assessed as inhibition of IL-1-alpha-induced ICAM1 expression; assay type: functional, cell-based
How it was run: (§1)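 A549 cells, 2 × 10^4/well seeded the day before, preincubated 1 h ± test compounds, then stimulated with IL-1α (1 ng/mL) or TNF-α (10 ng/mL) for 6 h. Fixed in 1% paraformaldehyde, mouse anti-human ICAM-1 then peroxidase anti-mouse IgG; o-phenylenediamine/H2O2 substrate, pH 5.3, 20 min 37 °C, A415. Expression as % of stimulated minus unstimulated absorbance.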

A549 [8] = experiment: Antiinflammatory activity against human A549 cells assessed as inhibition of TNF-alpha-induced ICAM1 expression; assay type: functional, cell-based; how it was run: as §1
A549 [9] = experiment: Cytotoxicity against human A549 cells after 24 hrs by MTT assay; assay type: functional, cell-based
How it was run: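 A549 cells, 2 × 10^4/well seeded the day before, exposed to test compounds 24 h; MTT 500 µg/mL pulsed for the final 4 h, formazan dissolved in 10% SDS overnight, A595. Viability as (sample − background)/(control − background) × 100.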

HepG2 = experiment: Cytotoxicity against human HepG2 cells after 48 hrs by WST8 assay; assay type: functional, cell-based; conditions: HepG2, 48 h
How it was run: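 About 5000 cells per well, preincubated 24 h at 37 °C in 5% CO2. Cells kept in D-MEM with 10% FBS and 80 µg/mL kanamycin. Samples were added in DMSO and incubated a further 48 h. WST-8 formazan was read at 450 nm, viability was plotted against concentration, and IC50 was taken as the concentration giving 50% growth inhibition.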

SMILES | IC50 (WI-38 VA13) [µg/mL] | response, % of control at 0.25 h, 0.25 ug/ml (P-glycoprotein (ABCB1) [1]) [%] | response, % of control at 0.25 h, 2.5 ug/ml (P-glycoprotein (ABCB1) [2]) [%] | response, % of control at 0.25 h, 25 ug/ml (P-glycoprotein (ABCB1) [3]) [%] | inhibition at 0.25 h, 0.25 ug/ml (P-glycoprotein (ABCB1) [4]) [%] | inhibition at 0.25 h, 2.5 ug/ml (P-glycoprotein (ABCB1) [5]) [%] | inhibition at 0.25 h, 25 ug/ml (P-glycoprotein (ABCB1) [6]) [%] | IC50 (A549 [7]) [µM] | IC50 (A549 [8]) [µM] | Activity (A549 [9]) | IC50 (HepG2) [µg/mL]
O=C1CCCC(=O)C1C(=O)CCc1ccccc1 | 40.5 (≈ 166 µM) |  |  |  |  |  |  |  |  |  | 
COc1cc([C@@H]2O[C@H](c3cc(OC)c4c(c3)OCO4)[C@@H](COC(C)=O)[C@@H]2COC(C)=O)cc(OC)c1O | 47.4 (≈ 91.4 µM) | 88 | 95 | 101 | 100 | 99 | 78 | 84.4 | 38.6 | Not toxic | 
CC(C)[C@@H](C)/C=C/[C@@H](C)[C@H]1CC[C@H]2[C@@]3(O)C=C[C@@]4(O)C[C@@H](O)CC[C@]4(C)[C@H]3CC[C@]12C | 48.1 (≈ 112 µM) | 97 | 106 | 95 | 109 | 111 | 73 |  |  |  | 47.9 (≈ 111 µM)
COc1cc([C@H]2O[C@H](c3cc(OC)c4c(c3)OCO4)[C@@H](COC(C)=O)[C@@H]2CO)cc2c1OCO2 | 36.2 (≈ 76.3 µM) |  |  |  |  |  |  |  |  |  | 
COc1cc([C@@H]2O[C@H](c3cc(OC)c4c(c3)OCO4)[C@@H](COC(C)=O)[C@@H]2CO)cc(OC)c1OC |  | 97 | 105 | 138 | 110 | 110 | 107 | 189 | 105 | Not toxic | 
COc1cc([C@H]2O[C@@H](c3cc(OC)c4c(c3)OCO4)[C@@H](COC(C)=O)[C@@H]2CO)cc2c1OCO2 |  | 76 | 85 | 94 | 86 | 89 | 72 |  |  |  | 
COc1ccc(-c2cc(=O)c3c(O)cc(OC)cc3o2)cc1 [APIGENIN DIMETHYLETHER] | 38.9 (≈ 130 µM) |  |  |  |  |  |  |  |  |  | 
